The values below come from ChEMBL document CHEMBL3045504, “Activity of 1,4-benzoquinones against formosan subterranean termites (Coptotermes formosanus)” (2008).

Holding throughout (format): functional
The test system of test [1] is Coptotermes formosanus. The experiment in a line: Termiticidal activity against Coptotermes formosanus placed on 0.5 % wt/wt compound treated filter paper assessed as termite mortality measured 3 days post compound exposure. An outline of the steps:
(§1)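 Treated filter paper disks moistened with 100 µL water; 20 C. formosanus workers (third instar or greater) plus 1 soldier per dish from field colonies kept on spruce, ca. 100% RH, 26.6 °C. Daily mortality scored for 3 weeks; cumulative percent mortality from four replicates, each a different colony; water-only controls; ANOVA, protected Fisher LSD (P < 0.05) after arcsine square-root transform.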

Test [2] deals with Coptotermes formosanus. Put plainly: Antifeedant activity against Coptotermes formosanus placed on 0.5 % wt/wt compound treated filter paper assessed as filter paper consumption measured 21 days post compound exposure (reference value: 23.6 +/- 13.6 mg).
The subject of test [3] is Coptotermes formosanus. The experiment in a line: Termiticidal activity against Coptotermes formosanus placed on 0.5 % wt/wt compound treated filter paper assessed as termite mortality measured 21 days post compound exposure. In outline:
as §1

Test [4] relates to Coptotermes formosanus. Put plainly: Termiticidal activity against Coptotermes formosanus placed on 0.5 % wt/wt compound treated filter paper assessed as termite mortality measured 11 days post compound exposure. In outline:
as §1

The test system of test [5] is Coptotermes formosanus. The experiment in a line: Termiticidal activity against Coptotermes formosanus placed on 1 % wt/wt compound treated filter paper assessed as termite mortality measured 11 days post compound exposure.
Test [6] relates to Coptotermes formosanus. The experiment in a line: Termiticidal activity against Coptotermes formosanus placed on 1 % wt/wt compound treated filter paper assessed as termite mortality measured 21 days post compound exposure.
In test [7] the test system is Coptotermes formosanus. Put plainly: Antifeedant activity against Coptotermes formosanus placed on 1 % wt/wt compound treated filter paper assessed as filter paper consumption measured 21 days post compound exposure (reference value: 44 +/- 1.1 mg).
Test [8] deals with Coptotermes formosanus. Put plainly: Termiticidal activity against Coptotermes formosanus placed on 1 % wt/wt compound treated filter paper assessed as termite mortality measured 3 days post compound exposure.
Test [9] concerns Coptotermes formosanus. Put plainly: Antifeedant activity against Coptotermes formosanus placed on 1 % wt/wt compound treated filter paper assessed as filter paper consumption measured 21 days post compound exposure (reference value: 85 +/- 15.1 mg).
Test [10] has as its system Coptotermes formosanus. The experiment in a line: Antifeedant activity against Coptotermes formosanus placed on 1 % wt/wt compound treated filter paper assessed as filter paper consumption measured 21 days post compound exposure (reference value: 42.4 +/- 4.3 mg).
Test [11] has as its system Coptotermes formosanus. The experiment in a line: Antifeedant activity against Coptotermes formosanus placed on 1 % wt/wt compound treated filter paper assessed as filter paper consumption measured 21 days post compound exposure (reference value: 15.9 +/- 10.4 mg).

As for `COC1=C(OC)C(=O)C(Cl)=C(Cl)C1=O`, the mortality with Coptotermes formosanus [1] came to 2.5%; with Coptotermes formosanus [3], 30%; in the test with Coptotermes formosanus [4], 8.8%. For the same molecule, in the test on Coptotermes formosanus [2], the Activity is 19.3 mg.

Turning to `CC1=C(Br)C(=O)C(Br)=C(Cl)C1=O`, the values for the mortality in the test with Coptotermes formosanus [1], in the test on Coptotermes formosanus [3] and with Coptotermes formosanus [4] were 2.5%, 31.3% and 22.5%, respectively. The Activity in the test with Coptotermes formosanus [2] was found to be 26.1 mg.

Take `CNC1=C(Cl)C(=O)C(NC)=C(Cl)C1=O`: the mortality with Coptotermes formosanus [5] amounted to 90%; in the test on Coptotermes formosanus [6], 100%; with Coptotermes formosanus [8], 8.8%. Also, the Activity in the test on Coptotermes formosanus [7] worked out at 7.8 mg.

`COC1=C(Cl)C(=O)C(Cl)=C(OC)C1=O`: the figures for the mortality in the test with Coptotermes formosanus [5], in the test on Coptotermes formosanus [6] and with Coptotermes formosanus [8] were 0%, 2.5% and 0%, respectively. Besides, the Activity in the test with Coptotermes formosanus [7] stood at 37.8 mg.

In the case of `COc1cccc(NC2=C(Cl)C(=O)C(Nc3cccc(OC)c3)=C(Cl)C2=O)c1`, the mortality in the test with Coptotermes formosanus [5] was 1.3%; in the test with Coptotermes formosanus [6] it was 33.8%; in the test on Coptotermes formosanus [8], 0%. Besides, the Activity with Coptotermes formosanus [7] amounted to 34.9 mg.

For `O=C1C(Cl)=C(Nc2cccc([N+](=O)[O-])c2)C(=O)C(Cl)=C1Nc1cccc([N+](=O)[O-])c1`, the values for the mortality in the test on Coptotermes formosanus [5], in the test on Coptotermes formosanus [6] and with Coptotermes formosanus [8] were 75%, 90% and 0%, respectively. In addition, the Activity in the test on Coptotermes formosanus [7] was 18.3 mg.

For `Cc1ccc(NC2=C(Cl)C(=O)C(Nc3ccc(C)cc3)=C(Cl)C2=O)cc1`, the results for the mortality in the test with Coptotermes formosanus [5], in the test with Coptotermes formosanus [6] and with Coptotermes formosanus [8] were 52.5%, 88.8% and 6.3%, respectively. The Activity with Coptotermes formosanus [7] is reported as 19.1 mg.

For the molecule `COc1ccc(NC2=C(Cl)C(=O)C(Nc3ccc(OC)cc3)=C(Cl)C2=O)cc1`, the values for the mortality with Coptotermes formosanus [5], in the test with Coptotermes formosanus [6] and in the test with Coptotermes formosanus [8] were 3.8%, 57.5% and 1.3%, respectively. For the same molecule, the Activity with Coptotermes formosanus [7] worked out at 39.8 mg.

For the molecule `COc1ccccc1NC1=C(Cl)C(=O)C(Nc2ccccc2OC)=C(Cl)C1=O`, the mortality in the test with Coptotermes formosanus [5] came out at 0%; in the test on Coptotermes formosanus [6], 2.5%; with Coptotermes formosanus [8], 1.3%. The Activity in the test with Coptotermes formosanus [7] turned out to be 40.1 mg.

Take `O=C1C(Cl)=C(Nc2ccc(Cl)cc2)C(=O)C(Cl)=C1Nc1ccc(Cl)cc1`: the values for the mortality with Coptotermes formosanus [5], in the test on Coptotermes formosanus [6] and in the test with Coptotermes formosanus [8] were 62.5%, 86.3% and 10%, respectively. In addition, the Activity in the test on Coptotermes formosanus [7] was found to be 22.7 mg.

For `O=C1C(Cl)=C(Nc2ccccc2)C(=O)C(Cl)=C1Nc1ccccc1`, the mortality in the test with Coptotermes formosanus [5] came to 40%; in the test with Coptotermes formosanus [6] it was 60%; with Coptotermes formosanus [8], 0%. In the test with Coptotermes formosanus [7], the Activity was found to be 36.3 mg.

Regarding `Cc1ccc(C2=CC(=O)C=CC2=O)cc1`, the mortality with Coptotermes formosanus [5] was 16.7%; in the test with Coptotermes formosanus [6], 38.3%; with Coptotermes formosanus [8] it was 5%. The Activity with Coptotermes formosanus [9] stood at 43.2 mg.

Consider `COC1=CC(=O)C(c2ccccc2)=CC1=O`, for which the Activity in the test on Coptotermes formosanus [10] came to 35.8 mg. Further, the mortality with Coptotermes formosanus [5] worked out at 6.7%; with Coptotermes formosanus [6] it was 31.7%; in the test with Coptotermes formosanus [8], 3.3%.

In the case of `COC1=CC(=O)C(C[P+](c2ccccc2)(c2ccccc2)c2ccccc2)=CC1=O.[Cl-]`, the Activity in the test on Coptotermes formosanus [10] is on record as 5.3 mg. Moreover, the mortality came to 60% in the test with Coptotermes formosanus [5], 98.3% in the test with Coptotermes formosanus [6] and 13.3% with Coptotermes formosanus [8].

`CC(C)(C)C1=CC(=O)C=CC1=O`: the mortality with Coptotermes formosanus [5] is listed as 18.3%; in the test on Coptotermes formosanus [6], 28.3%; with Coptotermes formosanus [8], 13.3%. The Activity in the test with Coptotermes formosanus [9] came to 60.4 mg.

As for `CC1=CC(=O)C(C(C)(C)C)=CC1=O`, the mortality stood at 21.7% in the test with Coptotermes formosanus [5], 26.7% with Coptotermes formosanus [6] and 5% in the test on Coptotermes formosanus [8]. Further, the Activity in the test on Coptotermes formosanus [9] is recorded as 68.3 mg.

As for `COC1=CC(=O)C=CC1=O`, the figures for the mortality in the test with Coptotermes formosanus [5], with Coptotermes formosanus [6] and in the test on Coptotermes formosanus [8] were 21.7%, 31.7% and 13.3%, respectively. Further, the Activity in the test with Coptotermes formosanus [9] is on record as 6.5 mg.

On to `COC1=CC(=O)C(OC)=CC1=O`, for which the mortality with Coptotermes formosanus [5] is 6.7%; in the test on Coptotermes formosanus [6], 8.3%; in the test with Coptotermes formosanus [8], 3.3%. In the test with Coptotermes formosanus [9], the Activity was 107 mg.

In the case of `COC1=CC(=O)C=C(OC)C1=O` [2,6-DIMETHOXYQUINONE], the mortality amounted to 3.3% in the test with Coptotermes formosanus [5], 3.3% in the test with Coptotermes formosanus [6] and 0% with Coptotermes formosanus [8]. Moreover, the Activity in the test with Coptotermes formosanus [9] is recorded as 75.9 mg.

As for `O=C1C=CC(=O)C=C1` [BENZOQUINONE], in the test on Coptotermes formosanus [9], the Activity worked out at 80.7 mg.

With `COC1=C(OC)C(=O)C(C/C=C(\C)CCC=C(C)C)=C(C)C1=O` [Coenzyme Q2], the mortality in the test with Coptotermes formosanus [5] is on record as 15%; with Coptotermes formosanus [6] it was 25%; with Coptotermes formosanus [8], 0%. The Activity in the test with Coptotermes formosanus [9] is 56.1 mg.

`COC1=C(OC)C(=O)C(C/C=C(\C)CC/C=C(\C)CC/C=C(\C)CCC=C(C)C)=C(C)C1=O` [Coenzyme Q4]: the mortality was found to be 11.7% in the test with Coptotermes formosanus [5], 15% in the test with Coptotermes formosanus [6] and 1.7% in the test with Coptotermes formosanus [8]. Besides, the Activity with Coptotermes formosanus [9] came out at 74.6 mg.

On to `COC1=C(OC)C(=O)C(C/C=C(\C)CC/C=C(\C)CC/C=C(\C)CC/C=C(\C)CC/C=C(\C)CCC=C(C)C)=C(C)C1=O` [Coenzyme Q6], for which the mortality stood at 6.7% with Coptotermes formosanus [5], 18.3% in the test on Coptotermes formosanus [6] and 1.7% in the test on Coptotermes formosanus [8]. The Activity in the test with Coptotermes formosanus [9] is 97.3 mg.

Turning to `COC1=C(OC)C(=O)C(C/C=C(\C)CC/C=C(\C)CC/C=C(\C)CC/C=C(\C)CC/C=C(\C)CC/C=C(\C)CC/C=C(\C)CC/C=C(\C)CCC=C(C)C)=C(C)C1=O` [Coenzyme Q9], the mortality in the test on Coptotermes formosanus [5], in the test on Coptotermes formosanus [6] and in the test on Coptotermes formosanus [8] was 15% in each case. Moreover, the Activity in the test with Coptotermes formosanus [9] is 63.9 mg.

As for `COC1=CC(=O)C(C)=CC1=O` [Coprinin], the mortality with Coptotermes formosanus [5] came to 56.7%; in the test on Coptotermes formosanus [6], 93.3%; in the test on Coptotermes formosanus [8], 18.3%. In addition, in the test with Coptotermes formosanus [9], the Activity is recorded as 4.2 mg.

In the case of `CC1=CC(=O)C=CC1=O` [Cresoquinone], the mortality with Coptotermes formosanus [5] is recorded as 11.7%; in the test on Coptotermes formosanus [6] it was 20%; with Coptotermes formosanus [8], 1.7%. Further, the Activity in the test on Coptotermes formosanus [9] is 22.5 mg.

Take `CCCCCCCCCCC1=C(C)C(=O)C(OC)=C(OC)C1=O` [DECYLUBIQUINONE]: the Activity in the test on Coptotermes formosanus [10] amounted to 19.3 mg. The mortality in the test on Coptotermes formosanus [5] is given as 75%; with Coptotermes formosanus [6] it was 100%; in the test with Coptotermes formosanus [8] it was 13.3%.

As to `CCCCCCCCCCCC1=C(O)C(=O)C=C(O)C1=O` [EMBELIN], the mortality in the test with Coptotermes formosanus [5] amounted to 18.3%; in the test on Coptotermes formosanus [6] it was 46.7%; with Coptotermes formosanus [8] it was 3.3%. Also, the Activity with Coptotermes formosanus [9] worked out at 10.7 mg.

With `COC1=C(OC)C(=O)C(CCCCCCCCCCO)=C(C)C1=O` [IDEBENONE], the Activity in the test on Coptotermes formosanus [10] worked out at 37.9 mg. Also, the mortality in the test on Coptotermes formosanus [5] was determined as 0%; in the test on Coptotermes formosanus [6] it was 38.3%; with Coptotermes formosanus [8], 0%.

In the case of `CCCCCCCCCCCCCC1=C(O)C(=O)C=C(O)C1=O` [Rapanone], the mortality with Coptotermes formosanus [5] was 76.7%; with Coptotermes formosanus [6] it was 81.7%; in the test on Coptotermes formosanus [8] it was 5%. Besides, in the test with Coptotermes formosanus [11], the Activity amounted to 0.3 mg.

On to `COC1=C(OC)C(=O)C(C/C=C(\C)CC/C=C(\C)CC/C=C(\C)CC/C=C(\C)CC/C=C(\C)CC/C=C(\C)CC/C=C(\C)CC/C=C(\C)CC/C=C(\C)CCC=C(C)C)=C(C)C1=O` [UBIDECARENONE], for which the mortality in the test on Coptotermes formosanus [5] came out at 10%; in the test on Coptotermes formosanus [6], 10%; in the test with Coptotermes formosanus [8], 0%. Moreover, the Activity in the test on Coptotermes formosanus [9] stood at 49.6 mg.

Consider `COC1=C(OC)C(=O)C(C)=CC1=O` [Ubiquinone Qo], for which the Activity in the test on Coptotermes formosanus [10] was found to be 7.2 mg. Also, the values for the mortality in the test with Coptotermes formosanus [5], in the test with Coptotermes formosanus [6] and with Coptotermes formosanus [8] were 81.7%, 90% and 75%, respectively.
